# Measurements of several laboratories.
# Matrix: plasma
Compound,system,setting,Cmax
CCCc1nc2c(C)cc(-c3nc4ccccc4n3C)cc2n1Cc1ccc(-c2ccccc2C(=O)O)cc1,male Sprague-Dawley rat,"oral, 8 mg/kg, single dose",136 ng/mL
CC[C@H](C)[C@H](NC(=O)[C@@H]1CCCN1C(=O)CNC(=O)[C@H](Cc1ccccc1)NC(=O)[C@H](CC(N)=O)NC(=O)[C@H](CC(N)=O)NC(=O)[C@H](CO)NC(=O)[C@H](CO)NC(=O)[C@H](Cc1c[nH]cn1)NC(=O)[C@H](CCCNC(=N)N)NC(=O)[C@H](CC(C)C)NC(=O)[C@H](Cc1ccccc1)NC(=O)[C@H](CCC(=O)O)NC(=O)[C@H](C)NC(=O)[C@H](CC(C)C)NC(=O)[C@H](CCCNC(=N)N)NC(=O)[C@H](CCC(N)=O)NC(=O)[C@@H](NC(=O)[C@H](C)NC(=O)[C@@H]1CSSC[C@H](NC(=O)[C@H](CCCCN)NC(=O)CC[C@H](NC(=O)CCCCCCCCCCCCCCCCCCC(=O)O)C(=O)O)C(=O)N[C@@H](CC(N)=O)C(=O)N[C@@H]([C@@H](C)O)C(=O)N[C@@H](C)C(=O)N[C@@H]([C@@H](C)O)C(=O)N1)[C@@H](C)O)C(=O)N[C@@H](CC(C)C)C(=O)N1CCC[C@H]1C(=O)N1CCC[C@H]1C(=O)N[C@H](C(=O)N[C@@H](CC(N)=O)C(=O)N[C@H](C(=O)NCC(=O)N[C@@H](CO)C(=O)N[C@@H](CC(N)=O)C(=O)N[C@H](C(=O)N1CCC[C@H]1C(N)=O)[C@@H](C)O)C(C)C)[C@@H](C)O,male Sprague-Dawley rat,"subcutaneous, 30 nmol/kg, single dose",98.8 nM
O=C1CCC(N2Cc3cc(C4CCN(Cc5ccccc5)CC4)ccc3C2=O)C(=O)N1 (stereo not shown),male Sprague-Dawley rat,"intravenous, 1 mg/kg",113 ng/mL
C=CC(=O)N1CCC[C@@H](n2nc(-c3ccc(Oc4ccccc4)cc3)c3c(N)ncnc32)C1,rat,"oral, 40 mg/kg",84.4 ng/mL
CONC(=O)c1cccc2c1cc(C)n2-c1nc2c(c(NCc3ccccc3)n1)CCCN2,male Sprague-Dawley rat,"intravenous, 1 mg/kg, single dose",28.2 ng/mL
Nc1ccn([C@@H]2O[C@H](CO)[C@@H](O)C2(F)F)c(=O)n1,male Sprague-Dawley rat,"intraperitoneal, 5 mg/kg",12500 ng/mL
CCOc1c([C@H](C)n2nc(C)c3c(N)ncnc32)cc(Cl)c(F)c1[C@@H]1CNC(=O)C1,male Sprague-Dawley rat,"oral, 2 mg/kg, single dose",666 ng/mL
CNC(=O)c1cc(Oc2ccc(NC(=O)Nc3ccc(Cl)c(C(F)(F)F)c3)cc2)ccn1,male Sprague-Dawley rat,"oral, 100 mg/kg, single dose",956 ng/mL
COc1ccc(N(Cc2csc(-c3ccccc3)n2)C(=O)CCCCCC(=O)NO)cc1,female Sprague-Dawley rat,"intravenous, 5 mg/kg",150 ng/mL
CCCCC(=O)Nc1ccc(-c2ccc3ncn(CCC)c(=O)c3c2)cn1,male rat,"oral, 10 mg/kg",966 ng/mL
COc1nc(-c2cccc(-c3ccccc3)c2C)ccc1CNCCNC(=O)CCCCCCCCCCC(=O)N1CCN(CCNC(=O)c2cc3c(=O)n4cccc(C)c4nc3n(CCc3cccs3)c2=N)CC1,male Sprague-Dawley rat,"oral, 40 mg/kg",20.2 ng/mL
C=CCn1c(=O)c2cnc(Nc3ccc(N4CCN(C)CC4)cc3)nc2n1-c1ccc2c(n1)[C@@](O)(CC)CC2,rat,"oral, 60 mg/kg",4000 nM
C[C@H]1Oc2cc(cnc2N)-c2c(nn(C)c2C#N)CN(C)C(=O)c2ccc(F)cc21,Sprague-Dawley rat,"intravenous, 1 mg/kg, single dose",2250 ng/mL
CCN(CC)Cc1ccc2cc(COC(=O)Nc3ccc(C(=O)NO)cc3)ccc2c1,male Sprague-Dawley rat,"oral, 10 mg/kg",2650 ng/mL
COc1cc(-c2cc(C(C)=O)n3ccccc23)c(OC)cc1Cn1ccnc1,male Sprague-Dawley rat,"intravenous, 5 mg/kg",4120 ng/mL
CC[C@@H]([C@H](C)O)n1ncn(-c2ccc(N3CCN(c4ccc(OC[C@@H]5CO[C@@](Cn6cncn6)(c6ccc(F)cc6F)C5)cc4)CC3)cc2)c1=O,Sprague-Dawley rat,"oral, 40 mg/kg",703 ng/mL
